{
  "source": "ChEMBL document CHEMBL1125493",
  "about": "“HIV-1 neutralization and tumor cell proliferation inhibition in vitro by simplified analogues of pyrido[4,3,2-mn]thiazolo[5,4-b]acridine marine alkaloids” (J Med Chem, 1992)",
  "key": {"[1]": {"test_system": "Human immunodeficiency virus 1", "test": "Inhibitory effect against HIV-1 induced cytopathic effects(HIV-1 neutralization) in MT-4 lymphocytes at a concentration of 10 ug/mL (0.0375 uM/mL).", "format": "functional", "summary_of_the_method": "(§1)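 HIV-1 Molt IIIB (~2 × 10^4 TCID50 in 100 μL) preincubated 1 h at 37 °C with a single compound dose, then added to MT-4 cells (5 × 10^5 cells/well, 1 mL). Cultured at 37 °C, 5% CO2. Viable cells counted by trypan blue exclusion on days 4 and 7. Triplicates; % viable cells. Controls: infected cells (positive), uninfected cells (negative).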"}, "MCF7 [2]": {"test_system": "MCF7", "test": "[…] breast tumor cell proliferation inhibition by the compound in vitro at a concentration of 0.015 uM.", "format": "functional, Homo sapiens", "summary_of_the_method": "(§2)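 Breast tumor cells treated with specified compound concentrations in RPMI-1640 in 1% agar with 5% FBS for 1 week. Viability compared with a control given distilled water in place of drug; 5-fluorouracil as standard cytotoxic drug. Reported as concentration-dependent cell survival.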"}, "MCF7 [3]": {"test_system": "MCF7", "test": "[…] breast tumor cell proliferation inhibition by the compound in vitro at a concentration of 0.15 uM.", "format": "functional, Homo sapiens", "summary_of_the_method": "as §2"}, "COLO 320DM [4]": {"test_system": "COLO 320DM", "test": "COLO 320DM colon tumor cell proliferation inhibition by the compound in vitro at a concentration of 0.015 uM.", "format": "functional, Homo sapiens", "summary_of_the_method": "(§3)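 Tumor cells grown in RPMI-1640 in 1% agar with 5% fetal bovine serum, exposed to the specified concentrations for 1 week. Viability was assessed against a control given distilled water in place of drug. 5-Fluorouracil served as the positive cytotoxic standard. Results are reported as concentration-dependent cell survival.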"}, "COLO 320DM [5]": {"test_system": "COLO 320DM", "test": "COLO 320DM colon tumor cell proliferation inhibition by the compound in vitro at a concentration of 0.15 uM.", "format": "functional, Homo sapiens", "summary_of_the_method": "as §3"}, "MT4 [6]": {"test_system": "MT4", "test": "Cytotoxic effect in cultured MT-4 lymphocytes at a concentration of 2 ug/mL (0.0076 uM/mL).", "format": "functional, Homo sapiens", "summary_of_the_method": "(§4)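 MT-4 cells at 5 × 10^4 cells/well, 1 mL total, cultured with compound diluted in RPMI 1640 with 10% FBS, 10 mM HEPES, penicillin/streptomycin and 2 mM glutamine, at 37 °C under 5% CO2. Viability was scored by trypan blue exclusion on days 4 and 7, in triplicate, as % viable cells.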"}, "MT4 [7]": {"test_system": "MT4", "test": "Cytotoxic effect in cultured MT-4 lymphocytes at a concentration of 100 ug/mL (0.3750 uM/mL).", "format": "functional, Homo sapiens", "summary_of_the_method": "as §4"}, "COLO 320DM [8]": {"test_system": "COLO 320DM", "test": "COLO 320DM colon tumor cell proliferation inhibition by the compound in vitro at a concentration of 1.5 uM.", "format": "functional, Homo sapiens", "summary_of_the_method": "as §3"}, "MCF7 [9]": {"test_system": "MCF7", "test": "[…] breast tumor cell proliferation inhibition by the compound in vitro at a concentration of 1.5 uM.", "format": "functional, Homo sapiens", "summary_of_the_method": "as §2"}, "[10]": {"test": "Calu3 lung tumor cell proliferation inhibition by the compound in vitro at a concentration of 0.15 uM.", "format": "functional, Homo sapiens", "summary_of_the_method": "as §3"}, "MT4 [11]": {"test_system": "MT4", "test": "Cytotoxic effect in cultured MT-4 lymphocytes at a concentration of 10 ug/mL (0.0375 uM/mL).", "format": "functional, Homo sapiens", "summary_of_the_method": "as §4"}, "[12]": {"test_system": "Human immunodeficiency virus 1", "test": "Inhibitory effect against HIV-1 in human peripheral blood monocyte cells(PBMC) (EC50-22.6 ug/mL)", "format": "functional, organism-based"}, "[13]": {"test": "Calu3 lung tumor cell proliferation inhibition by the compound in vitro at a concentration of 1.5 uM.", "format": "functional, Homo sapiens", "summary_of_the_method": "as §3"}, "[14]": {"test": "Calu3 lung tumor cell proliferation inhibition by the compound in vitro at a concentration of 0.015 uM.", "format": "functional, Homo sapiens", "summary_of_the_method": "as §3"}, "MT4 [15]": {"test_system": "MT4", "test": "Cytotoxic effect in cultured MT-4 lymphocytes at a concentration of 10 ug/mL (0.0350 uM/mL).", "format": "functional, Homo sapiens", "summary_of_the_method": "as §4"}, "MT4 [16]": {"test_system": "MT4", "test": "Cytotoxic effect in cultured MT-4 lymphocytes at a concentration of 2 ug/mL (0.0070 uM/mL).", "format": "functional, Homo sapiens", "summary_of_the_method": "as §4"}, "[17]": {"test_system": "Human immunodeficiency virus 1", "test": "Inhibitory effect against HIV-1 in human peripheral blood monocyte cells(PBMC) (EC50 ->7.44 ug/mL)", "format": "functional, organism-based"}, "[18]": {"test_system": "Human immunodeficiency virus 1", "test": "Inhibitory effect against HIV-1 induced cytopathic effects(HIV-1 neutralization) in MT-4 lymphocytes at a concentration of 100 ug/mL (0.3500 uM/mL).", "format": "functional", "summary_of_the_method": "as §1"}, "MT4 [19]": {"test_system": "MT4", "test": "Cytotoxic effect in cultured MT-4 lymphocytes at a concentration of 100 ug/mL (0.3500 uM/mL).", "format": "functional, Homo sapiens", "summary_of_the_method": "as §4"}},
  "data": [
    {"compound": "Cc1nc2cc3nc4ccccc4c(O)c3cc2s1.Cl", "values": [
      {"measurement": "Viability", "setting": "[1]", "value": 19.4, "unit": "%"},
      {"measurement": "Viability", "setting": "MCF7 [2]", "value": 91, "unit": "%"},
      {"measurement": "Viability", "setting": "MCF7 [3]", "value": 38, "unit": "%"},
      {"measurement": "Viability", "setting": "COLO 320DM [4]", "value": 117, "unit": "%"},
      {"measurement": "Viability", "setting": "COLO 320DM [5]", "value": 49, "unit": "%"},
      {"measurement": "Viability", "setting": "MT4 [6]", "value": 91.9, "unit": "%"},
      {"measurement": "Viability", "setting": "MT4 [7]", "value": 74.3, "unit": "%"},
      {"measurement": "Viability", "setting": "COLO 320DM [8]", "value": 0, "unit": "%"},
      {"measurement": "Viability", "setting": "MCF7 [9]", "value": 0, "unit": "%"},
      {"measurement": "Viability", "setting": "[10]", "value": 36, "unit": "%"},
      {"measurement": "Viability", "setting": "MT4 [11]", "value": 87.2, "unit": "%"},
      {"measurement": "EC50", "setting": "[12]", "value": 84.6, "unit": "µM"},
      {"measurement": "Viability", "setting": "[13]", "value": 0, "unit": "%"},
      {"measurement": "Viability", "setting": "[14]", "value": 98, "unit": "%"}
    ]},
    {"compound": "Cc1nc2cc(Nc3ccccc3C(=O)[O-])ccc2s1.[Na+]", "values": [
      {"measurement": "Viability", "setting": "MT4 [15]", "value": 92.6, "unit": "%"},
      {"measurement": "Viability", "setting": "MT4 [16]", "value": 87.5, "unit": "%"},
      {"measurement": "EC50", "setting": "[17]", "value": 26, "unit": "µM"},
      {"measurement": "Viability", "setting": "[18]", "value": 18.2, "unit": "%"},
      {"measurement": "Viability", "setting": "MT4 [19]", "value": 93.3, "unit": "%"}
    ]}
  ]
}
